A short description of data set [1]: Bioavailability in the portal circulation after 10 minutes was determined after intraduodenal dose of 10 mg/kg in rat by HPLC method. It counts as ADME, organism-based. The note with it: plasma (portal circulation), read-out: Plasma level. The method in brief: (§1)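 Screening model in anesthetized rats given 10 mg/kg intraduodenally. Formulation was ethanol stock with 110 mol % HCl, diluted with aqueous hydroxypropyl methylcellulose to 25% ethanol. Systemic and portal blood drawn at 10 and 30 min in the same animals. Drug level (ng/mL) measured by HPLC or renin inhibition assay. Mean ± SEM, n = 3 unless noted.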

Data set [2] in a line: Bioavailability in the portal circulation after 30 minutes was determined after intraduodenal dose of 10 mg/kg in rat by HPLC method. Type of data set: ADME, organism-based. The settings on record: plasma (portal circulation), read-out: Plasma level. In short, it runs like this: as §1
The nature of data set [3]: Bioavailability in the systemic circulation after 10 minutes was determined after intraduodenal dose of 10 mg/kg in rat by HPLC method. Type of data set: ADME, organism-based. The settings on record: plasma (systemic circulation), read-out: Plasma level. The method in brief:
as §1

A short description of data set [4]: Bioavailability in the systemic circulation after 30 minutes was determined after intraduodenal dose of 10 mg/kg in rat by HPLC method. The note with it: plasma (systemic circulation), read-out: Plasma level. It counts as ADME, organism-based. In short, it runs like this: as §1
The nature of data set [5]: Partition coefficient in octanol/water phase at pH 7.4. Type of data set: physicochemical. In short, it runs like this:
(§2)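 log P measured by octanol/water partition at pH 7.4.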

In data set [6] the target is T1, Renin (Homo sapiens, UniProt P00797).
T1 sequence (P00797 whole entry): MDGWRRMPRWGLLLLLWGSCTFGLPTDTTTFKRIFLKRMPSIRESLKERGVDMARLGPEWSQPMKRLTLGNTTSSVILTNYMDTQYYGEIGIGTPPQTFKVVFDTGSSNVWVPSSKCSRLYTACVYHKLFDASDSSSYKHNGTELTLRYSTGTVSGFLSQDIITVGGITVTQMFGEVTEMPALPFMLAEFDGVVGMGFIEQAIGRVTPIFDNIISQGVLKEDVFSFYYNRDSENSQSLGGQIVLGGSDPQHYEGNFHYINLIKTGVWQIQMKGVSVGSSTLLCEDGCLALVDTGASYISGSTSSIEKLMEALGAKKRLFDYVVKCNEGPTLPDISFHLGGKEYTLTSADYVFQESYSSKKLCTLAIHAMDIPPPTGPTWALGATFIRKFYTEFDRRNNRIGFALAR
Briefly: Inhibitory concentration against human plasma renin at pH 7.4. It counts as cell-free.

Data set [7] in a line: Integrated area under the plasma drug level-time curve was determined in portal circulation after intraduodenal dose of 10 mg/kg in monkey. Type of data set: ADME, organism-based. The arrangement: dose 10 mg/kg, route intraduodenal. The settings on record: simiiformes. The method in brief:
(§3)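 Anesthetized, salt-depleted cynomolgus monkeys dosed intraduodenally at 10 mg/kg in HCl salt/ethanol–hydroxypropyl methylcellulose vehicle (25% ethanol). Systemic and portal plasma drug levels measured by renin inhibition assay. AUC in ng h/mL. Bioavailability compared against an iv dose of 0.3 mg/kg or 1.0 mg/kg, the latter taken from earlier work. Mean ± SEM.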

Data set [8] can be described thus: Integrated area under the plasma drug level-time curve was determined in systemic circulation after intraduodenal dose of 10 mg/kg in monkey. Type of data set: ADME, organism-based. Also noted: dose 10 mg/kg, route intraduodenal. The note with it: simiiformes. The method in brief: as §3
The nature of data set [9]: Bioavailability was determined after intraduodenal dose of 10 mg/kg in monkey (compared to 0.3 mg/kg intravenous dose). It counts as ADME, organism-based. The note with it: simiiformes, in vivo, read-out: Bioavailabiility. In short, it runs like this: as §3
A short description of data set [10]: Hypotension peak is percentage change from predose baseline pressure observed after intraduodenal dose of 10 mg/kg in monkey. It counts as ADME, organism-based. Also noted: dose 10 mg/kg, route intraduodenal. The settings on record: simiiformes, in vivo, other. In short, it runs like this:
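Anesthetized, salt-depleted cynomolgus monkeys given 10 mg/kg intraduodenally. Mean arterial pressure followed for up to 5 h. Peak fall expressed as % change from predose baseline. Difference from baseline significant if P < 0.05. Mean ± SEM.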

Data set [11] is described as follows: Peak concentration was determined in portal circulation after intraduodenal dose of 10 mg/kg in monkey. Type of data set: ADME, organism-based. The note with it: simiiformes, in vivo, read-out: Activity. Also noted: dose 10 mg/kg, route intraduodenal. The method in brief: as §3
A short description of data set [12]: Peak concentration was determined in systemic circulation after intraduodenal dose of 10 mg/kg in monkey. It counts as ADME, organism-based. The arrangement: dose 10 mg/kg, route intraduodenal. The note with it: simiiformes, in vivo, read-out: Activity. The method in brief:
as §3

Data set [13] can be described thus: Partition coefficient in the octanol/water phase at pH 7.4. It counts as physicochemical. The method in brief: as §2
The nature of data set [14]: Integrated area under the plasma drug level-time curve was determined in systemic circulation after intraduodenal dose of 10 mg/kg in ferret, determined by renin inhibition assay. Type of data set: ADME, organism-based, Mustela putorius furo. Also noted: dose 10 mg/kg, route intraduodenal. In short, it runs like this: (§4)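 Intraduodenal 10 mg/kg to anesthetized rats or ferrets. Compound dissolved in ethanol with 110 mol % HCl, then diluted in aqueous hydroxypropyl methylcellulose to 25% ethanol (10 mg/mL). Plasma sampled id rat 15, 30, 60, 120 min; id ferret 5, 15, 30, 60, 120, 180 min. Drug measured by renin inhibition assay or HPLC. AUC in ng h/mL. Bioavailability is relative to iv 1.0 mg/kg (rat) or 0.3 mg/kg (ferret).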

Data set [15] can be described thus: Integrated area under the plasma drug level-time curve was determined in systemic circulation after intraduodenal dose of 10 mg/kg in monkey determined by renin inhibition assay. Type of data set: ADME, organism-based. The arrangement: dose 10 mg/kg, route intraduodenal. The settings on record: simiiformes. The method in brief:
as §3

A short description of data set [16]: Integrated area under the plasma drug level-time curve was determined in systemic circulation after intraduodenal dose of 10 mg/kg in rat, determined by renin inhibition assay. Type of data set: ADME, organism-based. Also noted: dose 10 mg/kg, route intraduodenal. The method in brief: as §4
Data set [17] is described as follows: Bioavailability was determined after intraduodenal dose of 10 mg/kg in monkey (compared to 0.3 mg/kg intravenous dose), determined by renin inhibition assay. The note with it: simiiformes, in vivo, read-out: Bioavailabiility. Type of data set: ADME, organism-based. In short, it runs like this:
as §3

The nature of data set [18]: Bioavailability was determined after intraduodenal dose of 10 mg/kg in rat, determined by renin inhibition assay. Type of data set: ADME, organism-based. The settings on record: in vivo, read-out: Bioavailabiility. The method in brief:
as §4

Data set [19] is described as follows: Peak concentration was determined in systemic circulation after intraduodenal dose of 10 mg/kg in ferret, determined by renin inhibition assay. It counts as ADME, organism-based, Mustela putorius furo. The arrangement: dose 10 mg/kg, route intraduodenal. The note with it: in vivo, read-out: Activity. The method in brief: as §4
Data set [20] can be described thus: Peak concentration was determined in systemic circulation after intraduodenal dose of 10 mg/kg in monkey, determined by renin inhibition assay. It counts as ADME, organism-based. The arrangement: dose 10 mg/kg, route intraduodenal. The settings on record: simiiformes, in vivo, read-out: Activity. The method in brief:
as §3

The nature of data set [21]: Peak concentration was determined in systemic circulation after intraduodenal dose of 10 mg/kg in rat, determined by renin inhibition assay. Type of data set: ADME, organism-based. Also noted: dose 10 mg/kg, route intraduodenal. The note with it: in vivo, read-out: Activity. In short, it runs like this: as §4
Data set [22] can be described thus: Bioavailability in the portal circulation after 30 minutes was determined after intraduodenal dose of 10 mg/kg in rat by renin inhibition assay. Type of data set: ADME, organism-based. The note with it: plasma (portal circulation), read-out: Plasma level. In short, it runs like this: as §1
The nature of data set [23]: Solubility at pH 7.4. Type of data set: physicochemical. The settings on record: buffer.
Data set [24] is described as follows: Bioavailability in the portal circulation after 10 minutes was determined after intraduodenal dose of 10 mg/kg in rat by renin inhibition assay. It counts as ADME, organism-based. The note with it: plasma (portal circulation), read-out: Plasma level. The method in brief:
as §1

A short description of data set [25]: Bioavailability in the systemic circulation after 10 minutes was determined after intraduodenal dose of 10 mg/kg in rat by renin inhibition assay. It counts as ADME, organism-based. The note with it: plasma (systemic circulation), read-out: Plasma level. The method in brief:
as §1

Data set [26] can be described thus: Bioavailability in the systemic circulation after 30 minutes was determined after intraduodenal dose of 10 mg/kg in rat by renin inhibition assay. Type of data set: ADME, organism-based. The settings on record: plasma (systemic circulation), read-out: Plasma level. The method in brief: as §1
Data set [27] concerns the target T1, Renin. Put plainly: In vitro inhibitory concentration against human plasma renin at pH 7.4. Type of data set: cell-free.
Data set [28] addresses T2, Renin (Rattus norvegicus, UniProt P08424).
T2 sequence (P08424 whole entry): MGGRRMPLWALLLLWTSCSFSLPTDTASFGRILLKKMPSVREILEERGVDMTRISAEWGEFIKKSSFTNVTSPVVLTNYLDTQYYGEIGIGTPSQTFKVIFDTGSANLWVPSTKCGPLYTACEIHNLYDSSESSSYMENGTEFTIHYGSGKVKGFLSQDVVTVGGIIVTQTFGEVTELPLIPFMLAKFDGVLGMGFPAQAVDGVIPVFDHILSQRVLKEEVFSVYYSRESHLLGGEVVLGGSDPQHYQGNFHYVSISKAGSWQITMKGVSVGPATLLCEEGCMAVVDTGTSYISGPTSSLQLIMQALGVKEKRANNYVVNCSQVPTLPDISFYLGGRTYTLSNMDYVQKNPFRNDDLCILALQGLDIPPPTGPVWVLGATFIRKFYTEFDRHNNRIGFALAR
Put plainly: In vitro inhibitory concentration against rat plasma renin at pH 7.4. It counts as cell-free.

The nature of data set [29]: Bioavailability was determined after intraduodenal dose of 10 mg/kg in ferret, determined by renin inhibition assay. Type of data set: ADME, organism-based, Mustela putorius furo. The note with it: in vivo, read-out: Bioavailabiility. The method in brief:
as §4

Data set [30] addresses Renin (Canis lupus familiaris). Briefly: In vitro inhibitory concentration against dog plasma renin at pH 7.4.
A short description of data set [31]: In vitro inhibitory concentration against monkey plasma renin at pH 7.4.

pIC50: −log10 of the molar value. ≈ marks a conversion by molar mass, not a printed value.

Take `CC(C)C[C@H](O)[C@H](O)[C@H](CC1CCCCC1)NC(=O)[C@H](Cc1cscn1)NC(=O)[C@@H](CC(=O)N(C)CCCN(C)C)Cc1ccccc1`: the concentration at 10 min in data set [1] was 580 ng/mL; in data set [3], 93 ng/mL. The concentration at 0.5 h came out at 270 ng/mL in [2] and 47 ng/mL in data set [4]. This compound also registered a logD in data set [5] of 2.83. In data set [6], the pIC50 was 8.09.
As to `CC(C)C[C@H](O)[C@H](O)[C@H](CC1CCCCC1)NC(=O)[C@H](Cc1cscn1)NC(=O)[C@H](Cc1ccccc1)CS(=O)(=O)C1CCN(C)CC1`, the exposure (AUC) in [7] amounted to 530 ng·h/mL; in data set [8], 110 ng·h/mL. The bioavailability in data set [9] is 1.8%. This compound displayed a Change in [10] of 23%. Also, the Cmax in data set [11] turned out to be 550 ng/mL; in data set [12], 72 ng/mL. The logD in [13] came to 3.61. Besides, the pIC50 in [6] is 8.40.
`CC(C)C[C@H](O)[C@H](O)[C@H](CC1CCCCC1)NC(=O)[C@H](Cc1cscn1)NC(=O)[C@@H](CC(=O)N(C)CCc1ccccn1)Cc1ccccc1`: the AUC in data set [7] is 3400 ng·h/mL; in data set [14] it was 1100 ng·h/mL; in data set [15], 260 ng·h/mL; in [16] it was 1300 ng·h/mL. Moreover, the bioavailability in data set [17] was 3.1%; in [18], 27%; in data set [29], 68%. The Change in data set [10] stood at 28%. Also, the Cmax in data set [11] came out at 1200 ng/mL; in data set [19], 510 ng/mL; in data set [20] it was 70 ng/mL; in [21], 980 ng/mL. Moreover, the concentration at 0.5 h in [22] came to 560 ng/mL; in data set [26], 230 ng/mL. Also, the solubility in data set [23] was determined as 13 µg/mL (≈ 18.4 µM). Also, the concentration at 10 min in data set [24] was found to be 550 ng/mL; in data set [25], 220 ng/mL. The logD in data set [13] came to 4.22. Moreover, the pIC50 in data set [27] was 8.59; in [28], < 5.00; in [30] it was 7.48; in data set [31], 9.12.

Source of the values: ChEMBL document CHEMBL1126595, “Studies directed toward the design of orally active renin inhibitors. 2. Development of the efficacious, bioavailable renin inhibitor (2S)-2-benzyl-3- [[(1-methylpiperazin-4-yl)sulfonyl]propionyl]-3-thiazol-4-yl-L-alanine amide of (2S,3R,4S)-2-amino-1-cyclohexyl-3,4-dihydroxy-6-methylheptane …” (J Med Chem, 1993).
